Calls of active or inactive are those of the source.
Columns and labels:
[1] = Cytotoxicity against human HEK cells at 1.25 to 80 uM after 48 hrs by ATP-based luminescent proliferation assay; format: cell-based
How it was run: (§1)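 Floor-of-mouth OSCC lines (UMSCC1, UMSCC14A) and nonmalignant primary human epidermal keratinocytes were treated at 1.25–80 μM for 24 and 48 h. Growth was measured by ATP-based luminescent proliferation assay, and OSCC vs keratinocytes was compared by two-way ANOVA.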

[2] = tested on: UMSCC1; test: Cytotoxicity against human UMSCC1 cells at 1.25 to 80 uM up to 48 hrs by ATP-based luminescent proliferation assay; format: functional, cell-based; how it was run: as §1
[3] = Cytotoxicity against human HEK cells at 1.25 to 80 uM after 24 hrs by ATP-based luminescent proliferation assay; format: cell-based; how it was run: as §1
[4] = tested on: UMSCC14A; test: Cytotoxicity against human UMSCC14A cells at 1.25 to 80 uM up to 48 hrs by ATP-based luminescent proliferation assay; format: functional, cell-based; how it was run: as §1
[5] = tested on: MEF; test: Activation of unfolded protein response in Atf4-deficient mouse MEF assessed as effect on Trb3 expression at 40 uM after 6 hrs by qRT-PCR analysis; format: functional, cell-based
How it was run: (§2)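 Atf4-null murine embryonic fibroblasts and wildtype littermate controls were exposed to 40 μM for 6 h, with 2.5 μg/mL tunicamycin as comparator. cDNA libraries were made from the cells, and Noxa, Puma and Trb3 transcripts were quantified by qRT-PCR.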

[6] = tested on: MEF; test: Activation of unfolded protein response in Atf4-deficient mouse MEF assessed as effect on Puma expression at 40 uM after 6 hrs by qRT-PCR analysis; format: functional, cell-based; how it was run: as §2
[7] = tested on: MEF; test: Activation of unfolded protein response in Atf4-deficient mouse MEF assessed as effect on Noxa expression at 40 uM after 6 hrs by qRT-PCR analysis; format: functional, cell-based; how it was run: as §2
[8] = tested on: UMSCC1; test: Activation of unfolded protein response in human UMSCC1 cells assessed as increase of BiP/GRP78 expression at 40 uM after 6 to 12 hrs by qRT-PCR analysis; format: functional, cell-based
How it was run: (§3)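 UMSCC1 oral squamous carcinoma cells were treated for 6 or 12 h, and UPR marker transcripts were quantified by qRT-PCR.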

[9] = tested on: UMSCC14A; test: Activation of unfolded protein response in human UMSCC14A cells assessed as increase of spliced XBP1 expression at 40 uM after 6 to 12 hrs by qRT-PCR analysis; format: functional, cell-based
[10] = Activation of unfolded protein response in human UMSC23 cells assessed as increase of ATF3 expression at 40 uM after 6 to 12 hrs by qRT-PCR analysis; format: functional, cell-based
[11] = tested on: UMSCC14A; test: Activation of unfolded protein response in human UMSCC14A cells assessed as increase of BiP/GRP78 expression at 40 uM after 6 to 12 hrs by qRT-PCR analysis; format: functional, cell-based
[12] = tested on: MEF; test: Antiproliferative activity against mouse MEF harboring eIF2-alpha (Ser51Ala) mutant after 16 hrs by ATP-based luminescent proliferation assay; format: functional, cell-based
[13] = tested on: UMSCC14A; test: Activation of unfolded protein response in human UMSCC14A cells assessed as increase of GADD34 expression at 40 uM after 6 to 12 hrs by qRT-PCR analysis; format: functional, cell-based
[14] = tested on: MEF; test: Antiproliferative activity against Chop-deficient mouse MEF after 16 hrs by ATP-based luminescent proliferation assay; format: functional, cell-based
How it was run: (§4)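 Atf4−/− and Chop−/− murine embryonic fibroblasts, each with wildtype littermate controls, were dosed across a concentration series for 16 h. Proliferation was read by ATP-based luminescence, and wildtype vs null was compared by two-way ANOVA (dose, interaction).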

[15] = tested on: UMSCC1; test: Activation of unfolded protein response in human UMSCC1 cells assessed as increase of ATF3 expression at 40 uM after 6 to 12 hrs by qRT-PCR analysis; format: functional, cell-based; how it was run: as §3
[16] = Activation of unfolded protein response in human UMSC23 cells assessed as increase of BiP/GRP78 expression at 40 uM after 6 to 12 hrs by qRT-PCR analysis; format: functional, cell-based
[17] = Activation of unfolded protein response in human UMSC23 cells assessed as increase of spliced XBP1 expression at 40 uM after 6 to 12 hrs by qRT-PCR analysis; format: functional, cell-based
[18] = Activation of unfolded protein response in human UMSC23 cells assessed as increase of GADD34 expression at 40 uM after 6 to 12 hrs by qRT-PCR analysis; format: functional, cell-based
[19] = tested on: UMSCC14A; test: Activation of unfolded protein response in human UMSCC14A cells assessed as increase of CHOP expression at 40 uM after 6 to 12 hrs by qRT-PCR analysis; format: functional, cell-based
[20] = tested on: UMSCC1; test: Activation of unfolded protein response in human UMSCC1 cells assessed as increase of spliced XBP1 expression at 40 uM after 6 to 12 hrs by qRT-PCR analysis; format: functional, cell-based; how it was run: as §3
[21] = tested on: UMSCC1; test: Activation of unfolded protein response in human UMSCC1 cells assessed as increase of GADD34 expression at 40 uM after 6 to 12 hrs by qRT-PCR analysis; format: functional, cell-based; how it was run: as §3
[22] = tested on: MEF; test: Antiproliferative activity against Atf4-deficient mouse MEF after 16 hrs by ATP-based luminescent proliferation assay; format: functional, cell-based; how it was run: as §4
[23] = tested on: UMSCC14A; test: Activation of unfolded protein response in human UMSCC14A cells assessed as increase of ATF3 expression at 40 uM after 6 to 12 hrs by qRT-PCR analysis; format: functional, cell-based
[24] = Activation of unfolded protein response in human UMSC23 cells assessed as increase of CHOP expression at 40 uM after 6 to 12 hrs by qRT-PCR analysis; format: functional, cell-based
[25] = tested on: UMSCC1; test: Activation of unfolded protein response in human UMSCC1 cells assessed as increase of CHOP expression at 40 uM after 6 to 12 hrs by qRT-PCR analysis; format: functional, cell-based; how it was run: as §3

Measured: Activity

COC(=O)N[C@H]1[C@@H](C)O[C@@H](O[C@H]2C/C=C(\C)[C@@H]3C=C[C@@H]4[C@@H](O[C@H]5C[C@@H](O[C@H]6C[C@@H](O)[C@@H](O[C@@H]7C[C@@H](O)[C@@H](OC)[C@H](C)O7)[C@H](C)O6)[C@@H](O)[C@H](C)O5)[C@@H](C)C[C@H](C)[C@H]4[C@]3(C)C(=O)C3=C(O)[C@@]4(C[C@@H](C)C(C)=C[C@H]4/C=C/2C)OC3=O)C[C@]1(C)[N+](=O)[O-]
active: [2] | [4]
Non-toxic: [3]
Toxic: [1]

COC(=O)N[C@H]1[C@@H](C)O[C@@H](O[C@H]2C/C=C(\C)[C@@H]3C=C[C@@H]4[C@@H](O[C@H]5C[C@@H](O[C@H]6C[C@@H](O)[C@@H](O[C@@H]7C[C@@H](O)[C@@H](OC)[C@H](C)O7)[C@H](C)O6)[C@@H](O)[C@H](C)O5)[C@@H](C)C[C@H](C)[C@H]4[C@]3(C)C(=O)C3=C(O)[C@@]4(C[C@@H](C)C(CO)=C[C@H]4/C=C/2C)OC3=O)C[C@]1(C)O
active: [2] | [4]
Non-toxic: [3]

COC(=O)N[C@H]1[C@@H](C)O[C@@H](O[C@H]2C/C=C(\C)[C@@H]3C=C[C@@H]4[C@@H](O[C@H]5C[C@@H](O[C@H]6C[C@@H](O)[C@@H](O[C@@H]7C[C@@H](O)[C@@H](OC)[C@H](C)O7)[C@H](C)O6)[C@@H](O)[C@H](C)O5)[C@@H](C)C[C@H](C)[C@H]4[C@]3(C)C(=O)C3=C(O)[C@@]4(C[C@@H](C)C(CO)=C[C@H]4/C=C/2C)OC3=O)C[C@]1(C)[N+](=O)[O-]
Non-toxic: [3]
active: [2] | [4]
inactive: [5] | [6] | [7]
Toxic: [1]

COC(=O)N[C@H]1[C@@H](C)O[C@@H](O[C@H]2C/C=C(\C)[C@@H]3C=C[C@@H]4[C@@H](O[C@H]5C[C@@H](O[C@H]6C[C@@H](O)[C@@H](O)[C@H](C)O6)[C@@H](O)[C@H](C)O5)[C@@H](C)C[C@H](C)[C@H]4[C@]3(C)C(=O)C3=C(O)[C@@]4(C[C@@H](C)C(C)=C[C@H]4/C=C/2C)OC3=O)C[C@]1(C)[N+](=O)[O-]
inactive: [5] | [12] | [14] | [22] | [6] | [7]
Non-toxic: [3]
not listed: [1]
active: all other assays above
